Assay results published in ChEMBL document CHEMBL4425091, “Bafilomycins and Odoriferous Sesquiterpenoids from Streptomyces albolongus Isolated from Elephas maximus Feces” (J Nat Prod, 2016).
In brackets after ≈: the same amount, converted by molar mass. Structures can show the parent of a compound that is named as a salt. Activity calls are given as the source filed them.

Legend:
BGC-823 = test: Cytotoxicity against human BGC823 cells assessed as reduction in cell viability by MTT assay; type: functional, cell-based
How it was run: (§1)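 MTT viability assay in human cancer cell lines. IC50 was defined as a 50% reduction of absorbance relative to the control assay. Adriamycin served as the positive control.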

Caco-2 = test: Cytotoxicity against human Caco2 cells assessed as reduction in cell viability by MTT assay; type: functional, cell-based; how it was run: as §1
NCI-H460 = test: Cytotoxicity against human NCI-H460 cells assessed as reduction in cell viability by MTT assay; type: functional, cell-based; how it was run: as §1
SMMC-7721 = test: Cytotoxicity against human SMMC7721 cells assessed as reduction in cell viability by MTT assay; type: functional, cell-based; how it was run: as §1
Bacillus spizizenii [1] = test: Antibacterial activity against Bacillus subtilis ATCC 6633 at 100 ug/ml after 24 hrs by MTT based microbroth dilution assay; type: functional, organism-based
Staphylococcus aureus [2] = test: Antibacterial activity against Staphylococcus aureus ATCC 25923 at 100 ug/ml after 24 hrs by MTT based microbroth dilution assay; type: functional, organism-based
Escherichia coli = test: Antibacterial activity against Escherichia coli ATCC 25922 at 100 ug/ml after 24 hrs by MTT based microbroth dilution assay; type: functional, organism-based
Candida albicans [3] = test: Antifungal activity against Candida albicans ATCC MYA-2876 at 100 ug/ml after 48 hrs by MTT based microbroth dilution assay; type: functional, organism-based
Candida parapsilosis [4] = test: Antifungal activity against Candida parapsilosis ATCC 22019 at 100 ug/ml after 48 hrs by MTT based microbroth dilution assay; type: functional, organism-based
Cryptococcus neoformans [5] = test: Antifungal activity against Cryptococcus neoformans ATCC 208821 at 100 ug/ml after 72 hrs by MTT based microbroth dilution assay; type: functional, organism-based
Bacillus spizizenii [6] = test: Antibacterial activity against Bacillus subtilis ATCC 6633 after 24 hrs by MTT based microbroth dilution assay; type: functional; conditions: ATCC 6633, 24 h
How it was run: (§2)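 Two-fold broth microdilution MIC in LB medium (pH 7.0). Compounds dissolved in DMSO, serially diluted to eight levels (11.0−0.086 mg/mL), then each diluted 10-fold in medium (1.1−0.0086 mg/mL). 10 μL of this added to 100 μL of bacteria at 1 × 10^6 cfu/mL. Incubated 24 h at 28 °C. MTT added for 4 h, wells emptied, DMSO added, absorbance read at 570 nm.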

Candida albicans [7] = test: Antifungal activity against Candida albicans ATCC MYA-2876 after 48 hrs by MTT based microbroth dilution assay; type: functional; conditions: ATCC MYA-2876, 48 h
How it was run: (§3)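 MIC by broth microdilution in RPMI-1640 with NaHCO3 and MOPS, pH 7.0. DMSO stocks were 2-fold serially diluted to eight levels, then 10-fold in medium (1.1–0.0086 mg/mL). 10 µL was added to 100 µL yeast suspension: C. albicans and C. parapsilosis at 2 × 10^3 cfu/mL for 48 h; C. neoformans at 5 × 10^4 cfu/mL for 72 h; all at 28 °C. MTT added for 4 h, DMSO solubilization, A570.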

Candida parapsilosis [8] = test: Antifungal activity against Candida parapsilosis ATCC 22019 after 48 hrs by MTT based microbroth dilution assay; type: functional; conditions: Lodderomyces parapsilosis, ATCC 22019, 48 h; how it was run: as §3
Cryptococcus neoformans [9] = test: Antifungal activity against Cryptococcus neoformans ATCC 208821 after 72 hrs by MTT based microbroth dilution assay; type: functional; conditions: ATCC 208821, 72 h; how it was run: as §3
Staphylococcus aureus [10] = test: Antibacterial activity against Staphylococcus aureus ATCC 25923 after 24 hrs by MTT based microbroth dilution assay; type: functional; conditions: ATCC 25923, 24 h; how it was run: as §2

Compound | Activity (BGC-823) | Activity (Caco-2) | Activity (NCI-H460) | Activity (SMMC-7721) | Activity (Bacillus spizizenii [1]) | Activity (Staphylococcus aureus [2]) | Activity (Escherichia coli) | Activity (Candida albicans [3]) | Activity (Candida parapsilosis [4]) | Activity (Cryptococcus neoformans [5]) | IC50 (BGC-823) [µM] | IC50 (Caco-2) [µM] | IC50 (NCI-H460) [µM] | IC50 (SMMC-7721) [µM] | MIC (Bacillus spizizenii [6]) [µg/mL] | MIC (Candida albicans [7]) [µg/mL] | MIC (Candida parapsilosis [8]) [µg/mL] | MIC (Cryptococcus neoformans [9]) [µg/mL] | MIC (Staphylococcus aureus [10]) [µg/mL]
CC1(C)C[C@H]2[C@H]1CC[C@]1(C)CCC[C@@]2(O)C1 | inactive | inactive | inactive | inactive | inactive | inactive | inactive | inactive | inactive | inactive | – | – | – | – | – | – | – | – | –
CO/C1=C\C(C)=C\[C@@H](C)[C@@H](O)[C@@H](C)C/C(C)=C/C=C/[C@H](OC)[C@@H]([C@@H](C)[C@@H](O)[C@H](C)[C@@]2(OC)CC[C@H](C)[C@@H](C(C)C)O2)OC1=O | – | – | – | – | inactive | inactive | inactive | inactive | inactive | inactive | 46.9 | > 100 | > 100 | 13.6 | – | – | – | – | –
O=C(O)c1cn(C2CC2)c2cc(N3CCNCC3)c(F)cc2c1=O [CIPROFLOXACIN] | – | – | – | – | – | – | – | – | – | – | – | – | – | – | 0.25 (≈ 0.754 µM) | – | – | – | –
CC1(C)C[C@H]2[C@H]1CC[C@@]1(C)C[C@]2(O)CC[C@@H]1O | inactive | inactive | inactive | inactive | inactive | inactive | inactive | inactive | inactive | inactive | – | – | – | – | – | – | – | – | –
C[C@H]1[C@@H](O)CC[C@@]2(C)CCCC[C@]12O | – | – | – | – | inactive | inactive | inactive | inactive | inactive | inactive | 49.3 | > 100 | > 100 | > 100 | – | – | – | – | –
CO/C1=C\C(C)=C\[C@@H](C)[C@@H](O)[C@@H](C)C/C(C)=C/C=C/[C@H](OC)[C@@H]([C@@H](C)[C@@H](O)[C@H](C)[C@@]2(O)C[C@@H](OC)[C@H](C)[C@@H](C(C)C)O2)OC1=O [BAFILOMYCIN G] | – | – | – | – | inactive | inactive | inactive | inactive | inactive | inactive | 69.2 | > 100 | > 100 | 8.67 | – | – | – | – | –
CO/C1=C\C(C)=C\[C@@H](C)[C@@H](O)[C@@H](C)C/C(C)=C/C=C/[C@H](OC)[C@@H]([C@@H](C)[C@@H](O)[C@H](C)[C@@]2(OC)C[C@@H](O)[C@H](C)[C@@H](C(C)C)O2)OC1=O | – | – | – | – | inactive | inactive | inactive | inactive | inactive | inactive | 22.4 | 10.2 | 26.7 | 9.42 | – | – | – | – | –
C[C@H]1CC[C@@H](O)[C@@]2(C)C[C@H](O)CC[C@]12O | – | – | – | – | – | – | – | – | – | – | 47.2 | 42.5 | > 100 | > 100 | – | 100 (≈ 467 µM) | 100 (≈ 467 µM) | > 100 | –
C/C1=C\[C@@H](O)C[C@H](C)/C=C/[C@H](C(C)(C)O)CC1 | inactive | inactive | inactive | inactive | inactive | inactive | inactive | inactive | inactive | inactive | – | – | – | – | – | – | – | – | –
C[C@@H]1[C@H](O)[C@@H](C)/C=C/C=C/C=C/C=C/C=C/C=C/C=C/[C@H](O[C@@H]2O[C@H](C)[C@@H](O)[C@H](N)[C@@H]2O)C[C@@H]2O[C@](O)(C[C@@H](O)C[C@@H](O)[C@H](O)CC[C@@H](O)C[C@@H](O)CC(=O)O[C@H]1C)C[C@H](O)[C@H]2C(=O)O [AMPHOTERICIN B] | – | – | – | – | – | – | – | – | – | – | – | – | – | – | – | 1 (≈ 1.08 µM) | 2 (≈ 2.16 µM) | 2 (≈ 2.16 µM) | –
CO/C1=C\C(C)=C\[C@@H](C)[C@@H](O)[C@@H](C)C/C(C)=C/C=C/[C@H](OC)[C@@H]([C@@H](C)[C@@H](O)[C@H](C)[C@@]2(O)CC[C@H](C)[C@@H](C(C)C)O2)OC1=O | – | – | – | – | – | – | – | – | – | – | 11.8 | 46.2 | 44.1 | 10.1 | – | 100 (≈ 165 µM) | 3.13 (≈ 5.16 µM) | 25 (≈ 41.2 µM) | –
COc1cccc2c1C(=O)c1c(O)c3c(c(O)c1C2=O)C[C@@](O)(C(=O)CO)C[C@@H]3O[C@H]1C[C@H](N)[C@H](O)[C@H](C)O1 [DOXORUBICIN HYDROCHLORIDE] | – | – | – | – | – | – | – | – | – | – | – | 0.97 | 0.98 | 2.24 | – | – | – | – | –
CC1=C[C@@H]2[C@@H](C(C)C)CC[C@H](C)[C@]2(O)CC1 | inactive | inactive | inactive | inactive | inactive | inactive | inactive | inactive | inactive | inactive | – | – | – | – | – | – | – | – | –
CO/C1=C\C(C)=C\[C@@H](C)[C@@H](O)[C@@H](C)C/C(C)=C/C=C/[C@H](OC)[C@@H]([C@@H](C)[C@@H](O)[C@H](C)[C@@]2(O)C[C@@H](OC(=O)/C=C/C(=O)O)[C@H](C)[C@@H](C(C)C)O2)OC1=O | – | – | – | – | – | – | – | – | – | – | 1.83 | 1.89 | 3.43 | 0.54 | 12.5 (≈ 17.3 µM) | 1.56 (≈ 2.16 µM) | 1.56 (≈ 2.16 µM) | 1.56 (≈ 2.16 µM) | 12.5 (≈ 17.3 µM)
CO/C1=C\C(C)=C\[C@@H](C)[C@@H](O)[C@@H](C)C/C(C)=C/C=C/[C@H](OC)[C@@H]([C@@H](C)[C@@H](O)[C@H](C)[C@@]2(O)C[C@@H](O)[C@H](C)[C@@H](C(C)C)O2)OC1=O [BAFILOMYCIN A1] | – | – | – | – | inactive | inactive | inactive | inactive | inactive | inactive | 6.47 | 5.49 | 12.4 | 2.03 | – | – | – | – | –
C[C@H]1CC[C@@H](O)[C@@]2(C)CCCC[C@]12O | – | – | – | – | – | – | – | – | – | – | 34.6 | 85.5 | > 100 | 41.7 | – | 12.5 (≈ 63 µM) | 3.13 (≈ 15.8 µM) | > 100 | –
CO/C1=C\C(C)=C\[C@@H](C)[C@@H](O)[C@@H](C)C/C(C)=C/C=C/[C@H](OC)[C@@H]([C@@H](C)[C@@H](O)[C@H](C)[C@@]2(OC)C[C@@H](OC(=O)/C=C/C(N)=O)[C@H](C)[C@@H](C(C)C)O2)OC1=O | – | – | – | – | inactive | inactive | inactive | inactive | inactive | inactive | 3.58 | 2.81 | 5.02 | 1.36 | – | – | – | – | –
CO/C1=C\C(C)=C\[C@@H](C)[C@@H](O)[C@@H](C)C/C(C)=C/C=C/[C@H](OC)[C@@H]([C@@H](C)[C@@H](O)[C@H](C)[C@@]2(O)C[C@@H](OC(=O)/C=C/C(N)=O)[C@H](C)[C@@H](C(C)C)O2)OC1=O | – | – | – | – | – | – | – | – | – | – | 0.99 | 2.3 | 2.34 | 1.05 | – | 100 (≈ 139 µM) | 1.56 (≈ 2.17 µM) | 25 (≈ 34.7 µM) | –
CO/C1=C/C(C)=C/[C@@H](C)[C@@H](O)[C@@H](C)C/C(C)=C/C=C/[C@H](OC)C([C@@H](C)[C@@H](O)[C@H](C)C(=O)/C=C/[C@H](C)[C@H](O)C(C)C)OC1=O (some centres undefined) | – | – | – | – | inactive | inactive | inactive | inactive | inactive | inactive | 9.46 | 14.6 | 49.8 | 9.79 | – | – | – | – | –
